The list shows a part of the results. The source made the active and inactive calls. Unless noted, no rule for the calls is given here.

Assay [1] in a line: inhibition of Brca1/Bard1 split-luciferase complementation, confirmation, counter-screen for Mdm2/MdmX interaction inhibitor project, luminescence, single concentration (AID 504668). The following applies: Brca1/Bard1 bimolecular luciferase complementation counterscreen, at 8 µM, stronger effect = higher value.
Assay [2] addresses PEG-3 (UniProt Q6IN02). The assay can be described thus: Peg3 promoter luciferase inhibitors, potency, dose response, cell-based, HeLa, CREF/GAPDH counter-screen panel (AID 624167). The following applies: CREF/GAPDH counter-screens; HeLa PEG-Prom luciferase reporter, overnight, run 1, dose range 1, at 100 µM (top of the series) unless noted.
Assay [3] has as its target PEG-3 (UniProt Q6IN02). The description is as above. The following applies: CREF/GAPDH counter-screens; HeLa PEG-Prom luciferase reporter, overnight, run 2, dose range 1, at 100 µM (top of the series) unless noted.
Assay [4] relates to Rat fibroblasts (CREF). Described as above. The following applies: CREF/GAPDH counter-screens; run 1, dose range 1, at 100 µM (top of the series).
Assay [5] concerns Rat fibroblasts (CREF). The assay is described as above. The following applies: CREF/GAPDH counter-screens; run 2, dose range 1, at 100 µM (top of the series).
Assay [6] can be described thus: inhibitors of PAF-induced NF-kB signaling, retest, confirmation, cell-based, GFP fluorescence, single concentration (AID 602472; in the data active = inhibition above about 40%;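 also: stimulus PAF is a Pseudomonas aeruginosa filtrate and not platelet activating factor; plate controls were DMSO wells with stimulus for no effect and unstimulated DMSO wells for full effect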). The following applies: KKLEB CF airway cells, overnight, at 5 µM, stronger effect = higher value. The method, boiled down:
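Test system: KKLEB NFkB-GFP reporter cells | Buffer or medium: Medium with 2% FBS for cells, serum-free medium for stimulus | Probe or stimulus: Pseudomonas aeruginosa filtrate (PAF) as NFkB-activating stimulus | Doses: 5 µM single dose | Incubation: 2 h pretreatment, overnight stimulation | Measured by: GFP fluorescence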

Assay [7] is described as follows: inhibitors of PAF-induced NFkB signaling in CF airway cells, dose response, cell-based, uHTS hits, panel, cytotoxicity readout (AID 624344). The following applies: CF bronchial epithelial cells, PAF-induced NFkB reporter inhibition, with PAF, run 1; at 79 µM (top of the series) unless noted.
Assay in assay [8]: as above
The following applies: CF bronchial epithelial cells, PAF-induced NFkB reporter inhibition, with PAF, run 2; at 79 µM (top of the series) unless noted.

For assay [9], the target named is Tumor necrosis factor receptor superfamily member 10B (Homo sapiens) (UniProt O14763). Description: caspase-8 TRAIL sensitization, hit retest, confirmation, cell-based, NB7+caspase-8, with/without TRAIL, luminescence panel (AID 651596; in the data active = activity above about 50%). The following applies: NB7 neuroblastoma + caspase-8, TRAIL sensitization, luminescence viability, with TRAIL, mean of runs, at 10 µM, stronger effect = higher value.

Assay in assay [10]: as above
The following applies: NB7 neuroblastoma + caspase-8, without TRAIL, luminescence viability, without TRAIL, mean of runs, at 10 µM.

Chain of PEG-3 (Q6IN02 whole entry, looked up): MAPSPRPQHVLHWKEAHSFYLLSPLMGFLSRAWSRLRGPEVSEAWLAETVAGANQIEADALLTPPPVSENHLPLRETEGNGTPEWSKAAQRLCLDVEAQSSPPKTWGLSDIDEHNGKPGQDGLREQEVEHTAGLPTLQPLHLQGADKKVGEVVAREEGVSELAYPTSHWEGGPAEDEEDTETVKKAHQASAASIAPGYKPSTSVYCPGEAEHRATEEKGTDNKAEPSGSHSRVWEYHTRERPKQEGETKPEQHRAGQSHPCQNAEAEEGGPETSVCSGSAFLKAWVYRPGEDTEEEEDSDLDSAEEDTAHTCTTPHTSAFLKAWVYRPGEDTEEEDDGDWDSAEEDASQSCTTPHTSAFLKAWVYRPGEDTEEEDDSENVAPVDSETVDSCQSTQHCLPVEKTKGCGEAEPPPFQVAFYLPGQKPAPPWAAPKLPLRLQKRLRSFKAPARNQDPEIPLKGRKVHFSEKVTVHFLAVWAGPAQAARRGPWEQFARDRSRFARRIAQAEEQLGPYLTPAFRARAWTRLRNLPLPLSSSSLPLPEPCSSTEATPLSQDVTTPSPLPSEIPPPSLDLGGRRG
Chain of Tumor necrosis factor receptor superfamily member 10B (Homo sapiens) (O14763 whole entry, looked up): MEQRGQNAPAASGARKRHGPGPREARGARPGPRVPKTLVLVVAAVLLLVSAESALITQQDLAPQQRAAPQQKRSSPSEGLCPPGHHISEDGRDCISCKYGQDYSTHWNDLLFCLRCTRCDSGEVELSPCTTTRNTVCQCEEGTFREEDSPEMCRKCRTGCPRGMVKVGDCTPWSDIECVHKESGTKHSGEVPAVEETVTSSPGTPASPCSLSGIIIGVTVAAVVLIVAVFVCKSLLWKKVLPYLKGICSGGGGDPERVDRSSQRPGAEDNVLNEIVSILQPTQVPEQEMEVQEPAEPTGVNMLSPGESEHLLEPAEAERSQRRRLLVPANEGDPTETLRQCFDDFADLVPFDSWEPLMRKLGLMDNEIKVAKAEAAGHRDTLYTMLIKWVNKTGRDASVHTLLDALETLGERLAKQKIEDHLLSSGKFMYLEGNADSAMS

On to `O=C(/C=C/Nc1ccccc1Br)c1ccccn1`, for which the inhibition in assay [1] is 24% (active); in [2] it was 96.6%; in assay [3], 99.5%; in [4], 97.6%; in [5], 98.9%.

Regarding `COc1cc(/C=C/C(=O)N2CCC=CC2=O)cc(OC)c1OC`, the figures for the inhibition in [1], in assay [2] and in assay [3] were 26.8% (active), 99.1% and 96.1%, respectively.

Regarding `Cc1cc(C)n(-c2ccc3cccc(NS(C)(=O)=O)c3n2)n1`, the inhibition in [1] is 32.1% (active).

As for `C=CCn1c(COc2ccccc2)nnc1SC(C)C(=O)N/N=C/c1cc(Cl)ccc1O` (centres undefined), the inhibition in assay [1] was 30.6% (active); in assay [2], 64%; in assay [3], 86%; in [4] it was 37.9%; in [5], 43.9%.

Take `COc1ccc(-c2cn[nH]c2-c2ccc(OC)cc2)cc1`: the inhibition in [1] is 35.1% (active); in assay [6], 69.3% (active); in assay [7] it was 104%; in [8], 104%.

On to `O=C1c2ccccc2S(=O)(=O)N1Cc1nc2ccccc2s1`, for which the inhibition in assay [1] is 32.9% (active); in [2] it was 101%; in [3], 83.4%.

In the case of `Cc1cnc(NC(=O)c2ccc3c(c2)OCCO3)s1`, the inhibition was 28.6% (active) in [1]; 98.1% in assay [2]; 97% in assay [3]; 100% in [4]; 99.6% in assay [5]. Moreover, the activity in assay [9] was found to be 98.2%; in assay [10] it was 98.5%.

With `CN(C(=O)OC(C)(C)C)c1ccc(-c2nc3ccccc3s2)cc1`, the figures for the inhibition in [1], in assay [2] and in assay [3] were 24.8% (active), 96.5% and 98.2%, respectively. The figures for the activity in [9] and in assay [10] were 92.6% and 91.2%, respectively.

For `COc1ccc2[nH]c3c(c2c1)CC(C)NC3=O` (centres undefined), the inhibition was 33.6% (active) in [1], 103% in assay [7] and 112% in assay [8].

For the molecule `O=C(N/N=C\c1c(O)ccc2ccccc12)c1ccc(Cn2cccn2)o1`, the inhibition in [1] is 24.8% (active); in assay [2], 84.9%; in [3] it was 75.1%; in [4] it was 51.2%; in assay [5], 41.5%.

As for `COC(=O)Cc1[nH]n(-c2nc3ccccc3s2)c(=O)c1C(C)=Nc1ccc(C)cc1`, the inhibition is 32.2% (active) in [1]; 80.3% in assay [2]; 83.8% in [3]; 78.5% in assay [4]; 80.2% in assay [5].

Regarding `COc1ccc(-c2cn[nH]c2-c2ccc(OC)cc2O)cc1`, the figures for the inhibition in [1], in assay [7] and in [8] were 32.5% (active), 103% and 112%, respectively.
